Measurements as given in ChEMBL document CHEMBL4152376, “Optimization of 8-Hydroxyquinolines as Inhibitors of Catechol O-Methyltransferase” (J Med Chem, 2018).

What was measured:
[1] = target: T1, Catechol O-methyltransferase (Homo sapiens, UniProt P21964); assay: Inhibition of c-terminal hexa-His tagged human MB-COMT (unknown origin)
T1 sequence (P21964 whole entry): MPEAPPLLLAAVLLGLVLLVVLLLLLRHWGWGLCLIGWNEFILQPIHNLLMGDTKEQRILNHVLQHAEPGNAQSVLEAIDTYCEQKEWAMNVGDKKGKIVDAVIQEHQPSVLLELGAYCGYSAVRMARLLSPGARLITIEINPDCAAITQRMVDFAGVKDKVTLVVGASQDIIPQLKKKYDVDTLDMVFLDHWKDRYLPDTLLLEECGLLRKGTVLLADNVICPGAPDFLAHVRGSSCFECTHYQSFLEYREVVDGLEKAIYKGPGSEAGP

[2] = target: T1, Catechol O-methyltransferase; assay: Inhibition of c-terminal hexa-His tagged human MB-COMT expressed in HEK293 cell membrane homogenate using norepinephrine as substrate after 1 hr in presence of SAM by MTase glo methyltransferase assay
Outline: (§1)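 Membrane homogenate of HEK293 cells expressing C-terminal His6 MB-COMT (human about 7 ng, rat about 4 ng per well, protein by Bradford […]). 20 µM SAM and 7 µM norepinephrine in 50 mM Tris, 5–10 mM MgCl2, 2.5 mM DTT, pH 6.9, final DMSO 1.5%. 1 h at 37 °C, then MTase-Glo luminescence. […] 4-parameter IC50 fit; triplicate points, three experiments.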

[3] = target: T1, Catechol O-methyltransferase; assay: Inhibition of c-terminal hexa-His tagged human S-COMT expressed in HEK293-6E cell membrane homogenate using 7,8-dihydroxy-4-methylcoumarin as substrate after 1 hr in presence of SAM by MTase glo methyltransferase assay
Outline: (§2)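 His6-tagged S-COMT (human or rat), expressed in 293-6E cells and purified by Ni-NTA and size exclusion, 1 ng per well. 20 µM SAM and 10 µM 7,8-dihydroxy-4-methylcoumarin in pH 6.9 Tris/MgCl2/DTT buffer, 1.5% DMSO. 1 h at 37 °C, then MTase-Glo luminescence read against a SAH standard curve. […] 4-parameter IC50; triplicate wells, three runs.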

[4] = Efflux ratio of permeability in MDCK cells; format: ADME, cell-based, Canis lupus familiaris; conditions: dog
Outline: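 Efflux ratio taken as […] transport across P-glycoprotein-expressing MDCK cells.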

Rattus norvegicus [5] = assay: Volume of distribution at steady state in rat at 1 mg/kg, iv or 3/10 mg/kg, po; format: ADME, organism-based; conditions: in vivo
Outline: (§3)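 Rat pharmacokinetics after a 1 mpk iv dose (n=3) and a 3 or 10 mpk oral dose (n=3).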

Rattus norvegicus [6] = assay: Oral bioavailability in rat at 3/10 mg/kg; format: ADME, organism-based; conditions: in vivo; outline: as §3
[7] = Drug uptake in brain of C57BL/6J mouse at 10 mg/kg, ip measured at 1 hr post dose; format: ADME, organism-based; conditions: C57BL/6J, brain, read-out: Drug uptake
Outline: (§4)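 Male C57BL/6J mice (8 weeks), single ip injection of 10 mg/kg suspended in 0.1% Tween80/0.1% antifoam/1% methylcellulose at 10 mL/kg. Two mice per timepoint; at 1 h, plasma separated at 4 °C and brain homogenized in 4 volumes PBS pH 7.4. Total brain and plasma levels measured.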

[8] = Plasma concentration C57BL/6J mouse at 10 mg/kg, ip measured at 1 hr post dose; format: ADME, organism-based; outline: as §4
[9] = Half life in rat at 1 mg/kg, iv or 3/10 mg/kg, po; format: ADME, organism-based; conditions: in vivo; outline: as §3
[10] = Clearance in rat hepatocytes assessed as per million cells; format: ADME, cell-based, Hepatocyte; conditions: read-out: CLH
[11] = Apparent permeability of the compound in MDCK cells; format: ADME, cell-based, Canis lupus familiaris; conditions: dog
[12] = Protein binding in CSF of Sprague-Dawley rat at 2 uM by equilibrium dialysis; format: ADME, tissue-based, Cerebrospinal fluid; conditions: read-out: PB (converted)
Outline: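 Binding in pooled rat CSF measured by equilibrium dialysis at 2 µM test concentration.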

[13] = Unbound drug level in brain of Sprague-Dawley rat at 10 mg/kg, po after 4 hrs by ES-UPLC analysis; format: ADME, organism-based; conditions: in vivo
Outline: (§5)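 Sprague Dawley rats given 10 mg/kg po; CSF, plasma and brain collected at 4 h. Drug measured in CSF; free plasma and brain levels computed from total levels using plasma protein and brain tissue binding fractions. Free CSF derived from CSF binding by equilibrium dialysis with pooled rat CSF. Ratios taken from these values.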

[14] = Fraction unbound in rat plasma by equilibrium dialysis; format: ADME, cell-free
Outline: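 Percent free drug in mouse or rat plasma, measured by equilibrium dialysis.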

[15] = Ratio of drug level in CSF of Sprague-Dawley rat to unbound plasma concentration in Sprague-Dawley rat at 10 mg/kg, po after 4 hrs by ES-UPLC analysis; format: ADME, organism-based; conditions: in vivo; outline: as §5
Rattus norvegicus [16] = assay: In vivo inhibition of COMT in Sprague-Dawley rat assessed as DOPAC levels in CSF at 10 mg/kg, po measured at 4 hrs post dose by LC-MS analysis relative to control; format: functional
Outline: (§6)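 Male Sprague Dawley rats (176–200 g on arrival) dosed orally at 10 mg/kg in Tween80/antifoam/methylcellulose suspension, 10 mL/kg, vehicle group as control (n=5–10). At 4 h under isoflurane, CSF drawn from cisterna magna. HVA and DOPAC quantified by LC-MS against standards in 0.01 M perchloric acid/aCSF with d5 internal standards. Reported as % of vehicle.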

[17] = Drug level in CSF of Sprague-Dawley rat at 10 mg/kg, po after 4 hrs by ES-UPLC analysis; format: ADME, organism-based, Cerebrospinal fluid; conditions: read-out: Drug uptake; outline: as §5
Rattus norvegicus [18] = assay: In vivo inhibition of COMT in Sprague-Dawley rat assessed as HVA levels in CSF at 10 mg/kg, po measured at 4 hrs post dose by LC-MS analysis relative to control; format: functional; design: scale not given: the % may be the effect or the level left; outline: as §6
[19] = Ratio of drug level in CSF of Sprague-Dawley rat to unbound brain concentration in Sprague-Dawley rat at 10 mg/kg, po after 4 hrs by ES-UPLC analysis; format: ADME, organism-based; conditions: in vivo; outline: as §5
[20] = Unbound plasma concentration in Sprague-Dawley rat 10 mg/kg, po after 4 hrs by ES-UPLC analysis; format: ADME, organism-based; conditions: in vivo; outline: as §5
[21] = target: T2, Catechol O-methyltransferase (Rattus norvegicus, UniProt P22734); assay: Inhibition of c-terminal hexa-His tagged rat MB-COMT expressed in HEK293 cell membrane homogenate using norepinephrine as substrate after 1 hr in presence of SAM by MTase glo methyltransferase assay; outline: as §1
T2 sequence (P22734 whole entry): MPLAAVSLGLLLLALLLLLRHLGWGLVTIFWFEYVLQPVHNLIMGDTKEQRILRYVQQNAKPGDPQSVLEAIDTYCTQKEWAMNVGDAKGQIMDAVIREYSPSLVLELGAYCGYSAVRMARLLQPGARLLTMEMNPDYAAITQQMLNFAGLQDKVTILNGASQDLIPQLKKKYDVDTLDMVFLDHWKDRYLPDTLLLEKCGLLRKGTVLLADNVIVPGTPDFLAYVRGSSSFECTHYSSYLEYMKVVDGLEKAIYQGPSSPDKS

[22] = Ratio of unbound drug level in CSF of Sprague-Dawley rat to unbound plasma concentration in Sprague-Dawley rat at 10 mg/kg, po after 4 hrs by ES-UPLC analysis; format: ADME, organism-based; conditions: CSF and plasma; outline: as §5
[23] = target: T2, Catechol O-methyltransferase; assay: Inhibition of c-terminal hexa-His tagged rat S-COMT expressed in HEK293-6E cell membrane homogenate using 7,8-dihydroxy-4-methylcoumarin as substrate after 1 hr in presence of SAM by MTase glo methyltransferase assay; outline: as §2

| Compound | IC50 [1] | IC50 [2] | IC50 [3] | efflux ratio [4] | Vdss (Rattus norvegicus [5]) | F (Rattus norvegicus [6]) | concentration at 1 h [7] | concentration at 1 h [8] | half-life [9] | hepatocyte CLint [10] | other results |
| --- | --- | --- | --- | --- | --- | --- | --- | --- | --- | --- | --- |
| O=S(=O)(O)c1ccc(O)c2ncccc12 | 6310 nM |  |  |  |  |  |  |  |  |  |  |
| Cc1ccc(S(=O)(=O)c2ccc(O)c3ncccc23)cc1 | 20 nM | 20 nM | 501 nM |  |  |  |  |  |  |  |  |

The next lines start with results.

| IC50 [1] | IC50 [2] | IC50 [3] | efflux ratio [4] | Vdss (Rattus norvegicus [5]) | F (Rattus norvegicus [6]) | concentration at 1 h [7] | concentration at 1 h [8] | half-life [9] | hepatocyte CLint [10] | Compound | other results |
| --- | --- | --- | --- | --- | --- | --- | --- | --- | --- | --- | --- |
| 1580 nM |  |  |  |  |  |  |  |  |  | Cc1ccc(S(=O)(=O)c2cc(O)c3ncccc3c2)cc1 |  |
|  | 316 nM | > 10000 nM | 2.2 | 0.67 L/kg | 45% | 1690 ng/g | 9780 ng/mL | 0.31 h | 78 µL/min/1e6 cells | Cc1ccc(S(=O)(=O)c2cc(Cl)c(O)c3ncccc23)cc1 | Papp [11]: > 10 ×10⁻⁶ cm/s |
|  | 2 nM | 2510 nM | 0.5 | 0.41 L/kg | 32% | 1910 ng/g | 6160 ng/mL | 7.7 h | 19 µL/min/1e6 cells | O=S(=O)(c1cc(F)c(O)c2ncccc12)C1CCCC1 | fraction unbound at 2 µM [12]: 0.43; Drug uptake(free) [13]: 12.8 nM; Fu [14]: 0.2; Ratio [15]: 16.5; CSF DOPAC level (% of vehicle) (Rattus norvegicus [16]): 218%; concentration at 4 h [17]: 321 nM; Activity (Rattus norvegicus [18]): 66%; Ratio [19]: 25; Cp(f) [20]: 19 nM; IC50 [21]: < 1 nM; Kp uu at 4 h [22]: 7.3; IC50 [23]: 7940 nM |
